Test results taken from ChEMBL document CHEMBL3124870, “Discovery and characterization of potent thiazoles versus methicillin- and vancomycin-resistant Staphylococcus aureus” (J Med Chem, 2014).
In brackets after ≈: the same amount, converted by molar mass.

How the values were obtained:
Staphylococcus aureus [1] = assay: Antibacterial activity against methicillin-resistant Staphylococcus aureus USA1100 assessed as inhibition of visible growth by broth microdilution method; assay type: functional
HeLa = assay: Cytotoxicity against human HeLa cells assessed as cell viability at 11 ug/ml by MTS assay; assay type: cell-based
Staphylococcus aureus [2] = assay: Antibacterial activity against methicillin-resistant Staphylococcus aureus USA500 assessed as inhibition of visible growth by broth microdilution method; assay type: functional
Staphylococcus aureus [3] = assay: Antibacterial activity against methicillin-resistant Staphylococcus aureus NRS119 assessed as inhibition of visible growth by broth microdilution method; assay type: functional
MDCK [4] = assay: Apparent permeability from basolateral to apical side in MDCK cells expressing MDR1 for 2 hrs by LC-MS/MS analysis; assay type: ADME, cell-based, Canis lupus familiaris; details: dog
Staphylococcus aureus [5] = assay: Antibacterial activity against vancomycin-resistant Staphylococcus aureus assessed as inhibition of visible growth by broth microdilution method; assay type: functional
MDCK [6] = assay: Efflux ratio of apparent permeability from basolateral to apical side over apical to basolateral side in MDCK cells expressing MDR1 for 2 hrs by LC-MS/MS analysis; assay type: ADME, cell-based, Canis lupus familiaris; details: dog
Method in brief: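 Madin-Darby canine kidney cells transfected to overexpress MDR1 (P-glycoprotein 1). Apparent permeability (Papp, cm/sec) was measured in both the apical-to-basolateral and basolateral-to-apical directions. The efflux ratio was taken as Papp(B→A)/Papp(A→B).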

Staphylococcus aureus [7] = assay: Antibacterial activity against methicillin-resistant Staphylococcus aureus USA700 assessed as inhibition of visible growth by broth microdilution method; assay type: functional
Staphylococcus aureus [8] = assay: Antibacterial activity against vancomycin-intermediate Staphylococcus aureus ATCC 700699 assessed as inhibition of visible growth by broth microdilution method; assay type: functional
Staphylococcus aureus [9] = assay: Antibacterial activity against vancomycin-intermediate Staphylococcus aureus HIP07256 assessed as inhibition of visible growth by broth microdilution method; assay type: functional
Liver microsome = assay: Half life in human liver microsomes by LC-MS/MS analysis; assay type: ADME
Staphylococcus aureus [10] = assay: Antibacterial activity against methicillin-resistant Staphylococcus aureus NRS107 assessed as inhibition of visible growth by broth microdilution method; assay type: functional
Staphylococcus aureus [11] = assay: Antibacterial activity against methicillin-resistant Staphylococcus aureus USA300 assessed as inhibition of visible growth by broth microdilution method; assay type: functional
Caco-2 [12] = assay: Efflux ratio of apparent permeability from basolateral to apical side over apical to basolateral side in human Caco2 cells at 10 microM for 2 hrs by LC-MS/MS analysis; assay type: ADME, cell-based; details: caco-2, 2 h
Method in brief: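 Caco-2 monolayer permeability was run under slightly acidic conditions, with the compound at 10 μM. Transfer was measured in the apical-to-basolateral and basolateral-to-apical directions. The efflux ratio was taken as B→A over A→B permeability.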

Staphylococcus aureus [13] = assay: Antibacterial activity against methicillin-resistant Staphylococcus aureus ATCC 43300 assessed as inhibition of visible growth by broth microdilution method; assay type: functional
Staphylococcus aureus [14] = assay: Antibacterial activity against methicillin-resistant Staphylococcus aureus USA100 assessed as inhibition of visible growth by broth microdilution method; assay type: functional
Staphylococcus aureus [15] = assay: Antibacterial activity against vancomycin-intermediate Staphylococcus aureus LIM 3 assessed as inhibition of visible growth by broth microdilution method; assay type: functional
Staphylococcus aureus [16] = assay: Antibacterial activity against methicillin-resistant Staphylococcus aureus USA200 assessed as inhibition of visible growth by broth microdilution method; assay type: functional
[17] = Aqueous solubility of compound in phosphate buffer assessed as solubility limit after 2 hrs by turbidity analysis; assay type: physicochemical
Staphylococcus aureus [18] = assay: Antibacterial activity against methicillin-resistant Staphylococcus aureus NRS108 assessed as inhibition of visible growth by broth microdilution method; assay type: functional
Staphylococcus aureus [19] = assay: Bactericidal activity against methicillin-resistant Staphylococcus aureus USA300 assessed as time required to complete elimination of bacteria by 3-log10 by time-kill assay; assay type: functional
Method in brief: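 Viable counts (CFU) followed over a 12-hour window; endpoint is a 3-log10 fall in CFU.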

Staphylococcus aureus [20] = assay: Antibacterial activity against methicillin-resistant Staphylococcus aureus NRS194 assessed as inhibition of visible growth by broth microdilution method; assay type: functional
Caco-2 [21] = assay: Apparent permeability across basolateral to apical to side in human Caco2 cells at 10 microM for 2 hrs by LC-MS/MS analysis; assay type: ADME, cell-based; details: caco-2, 2 h
Staphylococcus aureus [22] = assay: Antibacterial activity against methicillin-resistant Staphylococcus aureus USA400 assessed as inhibition of visible growth by broth microdilution method; assay type: functional
MDCK [23] = assay: Apparent permeability from apical to basolateral side in MDCK cells expressing MDR1 for 2 hrs by LC-MS/MS analysis; assay type: ADME, cell-based, Canis lupus familiaris; details: dog
Staphylococcus aureus [24] = assay: Antibacterial activity against methicillin-resistant Staphylococcus aureus USA1000 assessed as inhibition of visible growth by broth microdilution method; assay type: functional
Staphylococcus aureus [25] = assay: Antibacterial activity against methicillin-resistant Staphylococcus aureus USA800 assessed as inhibition of visible growth by broth microdilution method; assay type: functional

CCCCc1ccc(-c2nc(C)c(/C(C)=N/NC(=N)N)s2)cc1
MIC (Staphylococcus aureus [1]): 2.8 µg/mL (≈ 8.5 µM) | Activity (HeLa): Non-toxic | MIC (Staphylococcus aureus [2]): 1.4 µg/mL (≈ 4.25 µM) | MIC (Staphylococcus aureus [3]): 1.4 µg/mL (≈ 4.25 µM) | Papp (MDCK [4]): 3.6 ×10⁻⁶ cm/s | MIC (Staphylococcus aureus [5]): 1.4 µg/mL (≈ 4.25 µM) | Ratio (MDCK [6]): 5 | MIC (Staphylococcus aureus [7]): 1.8 µg/mL (≈ 5.46 µM) | MIC (Staphylococcus aureus [8]): 1.4 µg/mL (≈ 4.25 µM) | MIC (Staphylococcus aureus [9]): 1.4 µg/mL (≈ 4.25 µM) | t1/2 (Liver microsome): 28.8 min | MIC (Staphylococcus aureus [10]): 1.4 µg/mL (≈ 4.25 µM) | MIC (Staphylococcus aureus [11]): 1.4 µg/mL (≈ 4.25 µM) | Ratio (Caco-2 [12]): > 2 | MIC (Staphylococcus aureus [13]): 2.8 µg/mL (≈ 8.5 µM) | MIC (Staphylococcus aureus [14]): 5.5 µg/mL (≈ 16.7 µM) | MIC (Staphylococcus aureus [15]): 1.4 µg/mL (≈ 4.25 µM) | MIC (Staphylococcus aureus [16]): 2.8 µg/mL (≈ 8.5 µM) | solubility kinetic at 2 h [17]: 62.6 µM (≈ 20.6 µg/mL) | MIC (Staphylococcus aureus [18]): 1.4 µg/mL (≈ 4.25 µM) | Time (Staphylococcus aureus [19]): 2 h | MIC (Staphylococcus aureus [20]): 1.4 µg/mL (≈ 4.25 µM) | Papp (Caco-2 [21]): 2.2 ×10⁻⁶ cm/s | MIC (Staphylococcus aureus [22]): 1.4 µg/mL (≈ 4.25 µM) | Papp (MDCK [23]): 0.7 ×10⁻⁶ cm/s | MIC (Staphylococcus aureus [24]): 1.4 µg/mL (≈ 4.25 µM) | MIC (Staphylococcus aureus [25]): 2.3 µg/mL (≈ 6.98 µM)

C/C(=N\NC(=N)N)c1sc(-c2ccc(-c3ccccc3)cc2)nc1C
MIC (Staphylococcus aureus [1]): 0.6 µg/mL (≈ 1.72 µM) | Activity (HeLa): Non-toxic | MIC (Staphylococcus aureus [2]): 1.6 µg/mL (≈ 4.58 µM) | MIC (Staphylococcus aureus [3]): 0.6 µg/mL (≈ 1.72 µM) | MIC (Staphylococcus aureus [5]): 0.6 µg/mL (≈ 1.72 µM) | MIC (Staphylococcus aureus [7]): 0.8 µg/mL (≈ 2.29 µM) | MIC (Staphylococcus aureus [8]): 0.6 µg/mL (≈ 1.72 µM) | MIC (Staphylococcus aureus [9]): 0.5 µg/mL (≈ 1.43 µM) | MIC (Staphylococcus aureus [10]): 1.2 µg/mL (≈ 3.43 µM) | MIC (Staphylococcus aureus [11]): 1 µg/mL (≈ 2.86 µM) | MIC (Staphylococcus aureus [13]): 0.6 µg/mL (≈ 1.72 µM) | MIC (Staphylococcus aureus [14]): 2 µg/mL (≈ 5.72 µM) | MIC (Staphylococcus aureus [15]): 0.6 µg/mL (≈ 1.72 µM) | MIC (Staphylococcus aureus [16]): 0.6 µg/mL (≈ 1.72 µM) | MIC (Staphylococcus aureus [18]): 2 µg/mL (≈ 5.72 µM) | MIC (Staphylococcus aureus [20]): 1.4 µg/mL (≈ 4.01 µM) | MIC (Staphylococcus aureus [22]): 0.8 µg/mL (≈ 2.29 µM) | MIC (Staphylococcus aureus [24]): 0.8 µg/mL (≈ 2.29 µM) | MIC (Staphylococcus aureus [25]): 1.2 µg/mL (≈ 3.43 µM)

CCCc1ccc(-c2nc(C)c(/C(C)=N/NC(=N)N)s2)cc1
MIC (Staphylococcus aureus [1]): 1.6 µg/mL (≈ 5.07 µM) | Activity (HeLa): Non-toxic | MIC (Staphylococcus aureus [2]): 1.9 µg/mL (≈ 6.02 µM) | MIC (Staphylococcus aureus [3]): 1.9 µg/mL (≈ 6.02 µM) | MIC (Staphylococcus aureus [5]): 1.2 µg/mL (≈ 3.8 µM) | MIC (Staphylococcus aureus [7]): 1.2 µg/mL (≈ 3.8 µM) | MIC (Staphylococcus aureus [8]): 1.9 µg/mL (≈ 6.02 µM) | MIC (Staphylococcus aureus [9]): 1.9 µg/mL (≈ 6.02 µM) | MIC (Staphylococcus aureus [10]): 1.2 µg/mL (≈ 3.8 µM) | MIC (Staphylococcus aureus [11]): 1.2 µg/mL (≈ 3.8 µM) | MIC (Staphylococcus aureus [13]): 1.2 µg/mL (≈ 3.8 µM) | MIC (Staphylococcus aureus [14]): 1.6 µg/mL (≈ 5.07 µM) | MIC (Staphylococcus aureus [15]): 1.6 µg/mL (≈ 5.07 µM) | MIC (Staphylococcus aureus [16]): 1.9 µg/mL (≈ 6.02 µM) | MIC (Staphylococcus aureus [18]): 1.2 µg/mL (≈ 3.8 µM) | MIC (Staphylococcus aureus [20]): 1.9 µg/mL (≈ 6.02 µM) | MIC (Staphylococcus aureus [22]): 1.2 µg/mL (≈ 3.8 µM) | MIC (Staphylococcus aureus [24]): 1.6 µg/mL (≈ 5.07 µM) | MIC (Staphylococcus aureus [25]): 1.9 µg/mL (≈ 6.02 µM)

CCCCCc1ccc(-c2nc(C)c(/C(C)=N/NC(=N)N)s2)cc1
Activity (HeLa): Non-toxic | MIC (Staphylococcus aureus [3]): 0.9 µg/mL (≈ 2.62 µM) | MIC (Staphylococcus aureus [7]): 0.9 µg/mL (≈ 2.62 µM) | MIC (Staphylococcus aureus [9]): 0.7 µg/mL (≈ 2.04 µM) | MIC (Staphylococcus aureus [10]): 0.5 µg/mL (≈ 1.46 µM) | MIC (Staphylococcus aureus [13]): 0.8 µg/mL (≈ 2.33 µM) | MIC (Staphylococcus aureus [18]): 0.9 µg/mL (≈ 2.62 µM) | Time (Staphylococcus aureus [19]): 2 h | MIC (Staphylococcus aureus [20]): 1.1 µg/mL (≈ 3.2 µM) | MIC (Staphylococcus aureus [22]): 0.9 µg/mL (≈ 2.62 µM) | MIC (Staphylococcus aureus [25]): 0.7 µg/mL (≈ 2.04 µM)

CCCCCCCc1ccc(-c2nc(C)c(/C(C)=N/NC(=N)N)s2)cc1
MIC (Staphylococcus aureus [1]): 1.5 µg/mL (≈ 4.04 µM) | Activity (HeLa): Non-toxic | MIC (Staphylococcus aureus [2]): 3 µg/mL (≈ 8.07 µM) | MIC (Staphylococcus aureus [3]): 1.5 µg/mL (≈ 4.04 µM) | MIC (Staphylococcus aureus [5]): 1.5 µg/mL (≈ 4.04 µM) | MIC (Staphylococcus aureus [7]): 4 µg/mL (≈ 10.8 µM) | MIC (Staphylococcus aureus [8]): 0.7 µg/mL (≈ 1.88 µM) | MIC (Staphylococcus aureus [9]): 1.5 µg/mL (≈ 4.04 µM) | MIC (Staphylococcus aureus [10]): 1 µg/mL (≈ 2.69 µM) | MIC (Staphylococcus aureus [11]): 2.5 µg/mL (≈ 6.73 µM) | MIC (Staphylococcus aureus [13]): 3 µg/mL (≈ 8.07 µM) | MIC (Staphylococcus aureus [14]): 3 µg/mL (≈ 8.07 µM) | MIC (Staphylococcus aureus [15]): 0.7 µg/mL (≈ 1.88 µM) | MIC (Staphylococcus aureus [16]): 1.2 µg/mL (≈ 3.23 µM) | MIC (Staphylococcus aureus [18]): 3 µg/mL (≈ 8.07 µM) | MIC (Staphylococcus aureus [20]): 3 µg/mL (≈ 8.07 µM) | MIC (Staphylococcus aureus [22]): 1.5 µg/mL (≈ 4.04 µM) | MIC (Staphylococcus aureus [24]): 2.5 µg/mL (≈ 6.73 µM) | MIC (Staphylococcus aureus [25]): 1.5 µg/mL (≈ 4.04 µM)

CCCCCCCCCc1ccc(-c2nc(C)c(/C(C)=N/NC(=N)N)s2)cc1
Activity (HeLa): Non-toxic | MIC (Staphylococcus aureus [2]): 3.7 µg/mL (≈ 9.26 µM) | MIC (Staphylococcus aureus [3]): 2.2 µg/mL (≈ 5.51 µM) | MIC (Staphylococcus aureus [7]): 1.8 µg/mL (≈ 4.5 µM) | MIC (Staphylococcus aureus [8]): 1.1 µg/mL (≈ 2.75 µM) | MIC (Staphylococcus aureus [9]): 2.9 µg/mL (≈ 7.26 µM) | MIC (Staphylococcus aureus [10]): 1.1 µg/mL (≈ 2.75 µM) | MIC (Staphylococcus aureus [15]): 1.1 µg/mL (≈ 2.75 µM) | MIC (Staphylococcus aureus [18]): 4.4 µg/mL (≈ 11 µM) | MIC (Staphylococcus aureus [20]): 4.4 µg/mL (≈ 11 µM) | MIC (Staphylococcus aureus [22]): 4.4 µg/mL (≈ 11 µM) | MIC (Staphylococcus aureus [25]): 1.8 µg/mL (≈ 4.5 µM)
